Consider 3 compounds from publication PMC3914721 (Biochemistry, 2013).

Series [1] has as its target T1, Ms sGC-NT13 (Manduca sexta, UniProt O77106). The format is binding.
For another series, the target named is Ms sGC-NT13-CO (Manduca sexta, UniProt O77106). Briefly: Soret band shift titration of CO-saturated protein. The format is binding.
The target in the next series is Ms sGC-NT21-CO (Manduca sexta, UniProt O77106). The series is described as follows: Soret band shift titration of CO-saturated protein. The format is binding.
Series [2] addresses T1, Ms sGC-NT13. The series is described as follows: CO titration monitoring the CO-bound Soret band. The format is binding. Particulars: for Kd^CO/Kd^CO′ cooperativity factor: ratio of CO dissociation constants without and with compound. The method in brief: (§1)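 CO titrations were run at room temperature in 50 mM potassium phosphate pH 7.4, 100 mM KCl, 5% glycerol, at several YC-1 concentrations (0–50 μM). NT21 used a 10 cm cuvette with 0.1 μM protein; NT13 used a 1 cm cuvette with 1 μM protein. A four-state cooperative model was globally fit to normalized absorbance changes at 423 and 433 nm, giving Ka^CO, Ka^YC-1 and Kint. Kd^CO′ is the inverse of Ka^CO·Kint.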

In series [3] the test system is pre-constricted aortic rings. Particulars: read-out: EC50 to stimulate sGC in pre-constricted aortic rings; cited from earlier work.
For series [4], the target named is T2, Ms sGC-NT21 (Manduca sexta, UniProt O77106). The format is binding. Particulars: for Kint (CO) cooperativity factor: from global fitting.
The target of the next series is Ms sGC-NT (Manduca sexta, UniProt O77106). The series is described as follows: Stimulator binding to Ms sGC-NT constructs, summary over constructs and methods. The following applies: for Effect of α1 H-NOX removal on stimulator binding (Ms sGC-NT21 vs Ms sGC-NT13): unliganded proteins.
Series [5] concerns the target T2, Ms sGC-NT21. The series is described as follows: CO titration monitoring the CO-bound Soret band. The format is binding. Particulars: for Kd^CO/Kd^CO′ cooperativity factor: ratio of CO dissociation constants without and with compound. The essentials:
as §1

The target in the next series is T3, Bt sGC β1(1–197) (Bos taurus, UniProt P16068).
T3 sequence (P16068 1-197): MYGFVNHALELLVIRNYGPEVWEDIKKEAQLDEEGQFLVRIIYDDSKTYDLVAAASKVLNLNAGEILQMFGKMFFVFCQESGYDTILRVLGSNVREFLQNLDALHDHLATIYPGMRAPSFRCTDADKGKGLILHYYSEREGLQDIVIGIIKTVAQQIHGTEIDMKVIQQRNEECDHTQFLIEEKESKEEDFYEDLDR
Briefly: CO titration monitoring the CO-bound Soret band. The format is binding, Bos taurus (bovine). The method in brief: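 Bovine β1 H-NOX construct was expressed in E. coli BL21(DE3)pRIPL with δ-aminolevulinic acid and ferric citrate. It was purified by Q-FF, S75 and second Q-FF chromatography and prepared in Ar-purged buffer with excess dithionite. CO from a saturated solution was titrated by gas-tight syringe into the septum-capped cuvette while the CO-bound Soret band was followed. Data were fit to a single-site saturation model.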

For a further series, the target named is Ms sGC-NT2. Particulars: read-out: Kd^CO, no stimulator, cited from earlier work.
The target in a further series is T4, Bt sGC β1(1–359) (Bos taurus, UniProt P16068).
T4 sequence (P16068 1-359): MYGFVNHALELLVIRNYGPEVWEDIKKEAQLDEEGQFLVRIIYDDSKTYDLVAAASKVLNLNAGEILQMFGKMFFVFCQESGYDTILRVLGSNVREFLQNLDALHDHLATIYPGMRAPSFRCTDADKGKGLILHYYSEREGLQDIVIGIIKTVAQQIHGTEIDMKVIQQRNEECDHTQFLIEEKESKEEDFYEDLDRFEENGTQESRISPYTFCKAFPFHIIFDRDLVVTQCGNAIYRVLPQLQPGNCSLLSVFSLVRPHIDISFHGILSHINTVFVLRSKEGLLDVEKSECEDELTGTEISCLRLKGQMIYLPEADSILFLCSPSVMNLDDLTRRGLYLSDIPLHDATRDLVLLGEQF
Briefly: CO titration monitoring the CO-bound Soret band. The format is binding, Bos taurus (bovine). The following applies: read-out: Kd^CO; no stimulator; 1 μM protein. The essentials:
(§2)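 CO from a saturated solution was added by gas-tight syringe to protein in septum-capped 1 or 10 cm cuvettes. The appearance of the CO-bound Soret absorption band was followed, and data were fit to a single-site saturation ligand-binding model.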

A further series concerns the target Hs sGC (full length). The following applies: read-out: Kd^CO; no stimulator; ref 77; cited from earlier work.
The target of series [6] is heterodimeric sGC proteins. Briefly: CO binding to heterodimeric sGC proteins, summary over constructs. More on the design: species or system Manduca sexta. Particulars: read-out: Kd^CO, range over heterodimeric proteins; absence of YC-1. The essentials:
as §2

For another series, the target named is T5, Ms sGC β1(1–380) (Manduca sexta, UniProt O77106).
T5 sequence (O77106 1-380): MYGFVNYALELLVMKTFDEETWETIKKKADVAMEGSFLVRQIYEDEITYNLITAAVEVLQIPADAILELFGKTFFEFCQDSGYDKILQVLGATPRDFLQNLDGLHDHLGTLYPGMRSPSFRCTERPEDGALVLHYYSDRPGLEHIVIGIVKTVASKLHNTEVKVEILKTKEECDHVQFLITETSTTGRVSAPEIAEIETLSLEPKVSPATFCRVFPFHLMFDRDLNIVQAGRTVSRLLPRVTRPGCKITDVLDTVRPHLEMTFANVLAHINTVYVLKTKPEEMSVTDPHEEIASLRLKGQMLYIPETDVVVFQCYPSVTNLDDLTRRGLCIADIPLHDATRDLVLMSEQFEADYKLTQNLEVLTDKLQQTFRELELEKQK
Briefly: CO titration monitoring the CO-bound Soret band. The format is binding. The following applies: for Kd: read-out: Kd^CO. The essentials:
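Ms β1(1–380) was expressed in E. coli Rosetta pLysS with 25 μM δ-aminolevulinic acid. It was purified by anion exchange, Ni-NTA (EDTA elution) and S200 gel filtration, where it ran as a monomer, then prepared in Ar-purged buffer with excess dithionite. CO from a saturated solution was titrated into a septum-capped 10 cm cuvette, the CO-bound Soret band was followed, and data were fit to a single-site saturation model.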

The target in a further series is Ms sGC-NT19. Particulars: read-out: Kd^CO; no stimulator; ref 43; cited from earlier work.
The target of series [7] is Bt sGC (full length). Particulars: read-out: Kd^CO, no stimulator, cited from earlier work.
A further series relates to β1 PAS domain. Briefly: Fluorescence anisotropy of YC-1. The format is binding, Manduca sexta. The following applies: 2 μM YC-1, 20 °C; likely non-specific.
For the next series, the target named is T6, Ms sGC α1 PAS (Manduca sexta, UniProt O77105).
T6 sequence (O77105 279-404): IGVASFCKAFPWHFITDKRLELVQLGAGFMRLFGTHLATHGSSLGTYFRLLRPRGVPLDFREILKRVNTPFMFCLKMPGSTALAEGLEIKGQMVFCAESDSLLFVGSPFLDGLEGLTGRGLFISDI
The series is described as follows: Fluorescence anisotropy of YC-1. The format is binding.

Series [8] addresses Bt sGC (full length). Particulars: read-out: Kd^YC-1′, +CO; measured in the presence of GTP; cited from earlier work.
A further series concerns lysozyme. Briefly: Fluorescence anisotropy of YC-1. The format is binding. The following applies: 2 μM YC-1, 20 °C.
The next series concerns sGC. Particulars: cited from earlier work.
The test system of a further series is Ms sGC β1 (1–380). Briefly: Soret band shift on YC-1 addition. The format is binding, Manduca sexta. The following applies: CO-saturated protein.

Where “and” joins values, the source holds several entries; their conditions need not be identical. Equal values may be shown once. Read-outs that look alike come from different tables or passages of the source. Where only a bound is given, the exact number is not on record here.

Regarding `Nc1nc(-c2nn(Cc3ccccc3F)c3ncccc23)ncc1C1CC1` [BAY 41–2272], in “Aqueous solubility”, the “Solubility in aqueous buffer” value was “poor solubility”. Further, the Kd at Ms sGC-NT13 [1] (Kd^BAY, −NO/CO, estimated assuming linked equilibria: (Kd^CO/Kd^CO′) Kd^BAY′) is 17000 ± 3000 nM; on Ms sGC-NT13-CO, 80 ± 10 nM; on Ms sGC-NT21-CO, 90 ± 20 nM; on Ms sGC-NT21 [4] it was 30 ± 10 nM. Moreover, the results for the “Kd^CO/Kd^CO′ cooperativity factor” value at Ms sGC-NT13 [2] and on Ms sGC-NT21 [5] were 212 ± 23 and 31 ± 5, respectively. Besides, in [3], the EC50 is 300 nM. Besides, on Ms sGC-NT21 [4], the “Kint (CO) cooperativity factor” value is given as 58 ± 7. The “Effect of α1 H-NOX removal on stimulator binding (Ms sGC-NT21 vs Ms sGC-NT13)” value on Ms sGC-NT is ~ 9 fold.

In the case of `[C-]#[O+]` [CO], at Bt sGC β1(1–197), the “Fold less tight CO binding than Ms sGC β1(1–380)” value is recorded as ~ 8 fold. Further, the Kd was 1600 ± 200 nM on Bt sGC β1(1–197) (read-out: Kd^CO, no stimulator, 1 cm cuvette, 0.5 μM protein); 77000 ± 7000 nM at Ms sGC-NT2 (ref 33); 90000 ± 9000 nM on Ms sGC-NT2 (ref 43); 15000 ± 4000 nM on Bt sGC β1(1–359); 53000 ± 4000 nM at Ms sGC-NT13 [2] (read-out: Kd^CO, no stimulator, 1 μM protein); 260000 nM on Hs sGC (full length). The Kd in [6] was 50000 to 100000 nM and 50000 to 90000 nM; at Ms sGC β1(1–380) (absence of the alpha chain), around 200 nM; at Ms sGC β1(1–380) (no stimulator, 10 cm cuvette, 0.1 μM protein), ~200 nM and 200 nM; on Ms sGC-NT19, 50000 ± 3000 nM; at Bt sGC (full length) [7] (ref 51), 127000 nM; at Bt sGC (full length) [7] (ref 76), 97000 nM. The Kd at Ms sGC-NT21 [5] (read-out: Kd^CO, no stimulator, 10 cm cuvette, 0.1 μM protein) was determined as 2200 ± 200 nM. The “Fold enhancement of CO binding on complete removal of the α1 chain” value on Ms sGC β1(1–380) (vs heterodimeric Ms sGC) came to 265 fold. At Ms sGC-NT21 [5] (removal of the α1 H-NOX domain), the “Fold tighter CO binding than Ms sGC proteins containing the α1 H-NOX domain” value is 20–40 fold and 24 fold.

Regarding `OCc1ccc(-c2nn(Cc3ccccc3)c3ccccc23)o1` [YC-1], the “Solubility in aqueous buffer” value in the series “Aqueous solubility” is given as “poor solubility”. In addition, the “Kint (CO) cooperativity factor” value was 19 and 19 ± 2 at Ms sGC-NT13 [1] (from global fitting); 14 and 13.8 ± 0.3 at Ms sGC-NT21 [4]. Besides, the “Binding of YC-1 by fluorescence anisotropy” value with β1 PAS domain was “weak signal”; with lysozyme, “not for lysozyme”. The Kd on Ms sGC α1 PAS was above 100000 nM; on Bt sGC (full length) [8], around 8000 nM; at Ms sGC-NT13-CO, 800 ± 100 nM; at Ms sGC-NT21-CO, 600 ± 100 nM; on Ms sGC-NT (Kd, CO complexes (presence of CO), over constructs, Ms sGC-NT13 and Ms sGC-NT21), 600 to 1100 nM and ~1000 nM. Besides, the “Kd^CO/Kd^CO′ cooperativity factor” value amounted to 19 ± 3 on Ms sGC-NT13 [2] and 11 ± 1 on Ms sGC-NT21 [5]. In addition, the “Stimulation of sGC” value in the series with sGC (in the absence of NO) is on record as “two- to four-fold”. For the same compound, in the series on sGC (synergistically with CO or NO), the “Activation of sGC” value is recorded as “several hundred fold”. The “Kint, cooperativity in CO binding” value on Ms sGC β1(1–380) (any of the constructs missing the α1 chain) was ~ 1. Besides, the “Effect of α1 H-NOX removal on stimulator binding (Ms sGC-NT21 vs Ms sGC-NT13)” value at Ms sGC-NT is ~ 2 fold. Moreover, on Ms sGC-NT21 [5] (50 μM YC-1), the “Tightening of the CO dissociation constant upon YC-1 binding” value amounted to 10 fold. In addition, the “Shift in Soret band maxima upon YC-1 binding” value in the series with Ms sGC β1 (1–380) is listed as “not observed”.
